Values after ≈ are worked out from the molar mass of the structure shown.
Columns and labels:
Botrytis cinerea [1] = experiment: Antifungal activity against Botrytis cinerea 98G1 assessed as drug level required for detectable inhibition of fungal growth after 24 hrs at 20 degC in darkness by microtiter plate method; format: functional
Procedure, shortened: (§1)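 B. cinerea 98G1 conidia (tomato leaf agar, near-UV induced sporulation, mesh-filtered) suspended at 10⁶ spores/mL in liquid Hagem, 100 μL per well over dried isolated enniatins or commercial enniatin mixture at 10, 25, 50, 75, 100 μg/mL. A620 read at inoculation and after 24 h at 20 ± 1 °C in darkness, plus stereomicroscope 4-rank scale; duplicate wells.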

Botrytis cinerea [2] = experiment: Antifungal activity against Botrytis cinerea 98G1 spore germination after 24 hrs at 20 degC in darkness by microtiter plate method; format: functional; details: 98G1, 24 h; procedure, shortened: as §1

| Compound | MIC (Botrytis cinerea [2]) [µg/mL] | Activity (Botrytis cinerea [1]) [µg/mL] |
| --- | --- | --- |
| CC[C@H](C)[C@H]1C(=O)O[C@H](C(C)C)C(=O)N(C)[C@@H](C(C)C)C(=O)O[C@H](C(C)C)C(=O)N(C)[C@@H](C(C)C)C(=O)O[C@H](C(C)C)C(=O)N1C [ENNIATIN B1] | 75 (≈ 115 µM) | 25 |
| CC(C)[C@@H]1NC(=O)[C@@H](C(C)C)OC(=O)[C@H](C(C)C)N(C)C(=O)[C@@H](C(C)C)OC(=O)[C@H](C(C)C)N(C)C(=O)[C@@H](C(C)C)OC1=O [ENNIATIN B2] | > 100 | >100 |
| CC(C)[C@H]1C(=O)O[C@H](C(C)C)C(=O)N(C)[C@@H](C(C)C)C(=O)O[C@H](C(C)C)C(=O)N(C)[C@@H](C(C)C)C(=O)O[C@H](C(C)C)C(=O)N1C [ENNIATIN B] | > 100 | 100 |

Now from value to molecule, other results behind:

| MIC (Botrytis cinerea [2]) [µg/mL] | Compound | Activity (Botrytis cinerea [1]) [µg/mL] |
| --- | --- | --- |
| > 100 | CC(C)C[C@H]1C(=O)O[C@H](C(C)C)C(=O)N(C)[C@@H](C(C)C)C(=O)O[C@H](C(C)C)C(=O)N(C)[C@@H](C(C)C)C(=O)O[C@H](C(C)C)C(=O)N1C [ENNIATIN B4] | 50 |
| > 100 | CC(C)[C@H]1C(=O)O[C@H](C(C)C)C(=O)N(C)[C@@H](C)C(=O)O[C@H](C(C)C)C(=O)N(C)[C@@H](C(C)C)C(=O)O[C@H](C(C)C)C(=O)N1C [ENNIATIN J1] | >100 |
| > 100 | CC[C@H]1C(=O)O[C@H](C(C)C)C(=O)N(C)[C@@H](C(C)C)C(=O)O[C@H](C(C)C)C(=O)N(C)[C@@H](C(C)C)C(=O)O[C@H](C(C)C)C(=O)N1C [ENNIATIN K1] | 100 |

Reference: ChEMBL document CHEMBL1151207, “Enniatins of Fusarium sp. strain F31 and their inhibition of Botrytis cinerea spore germination” (2004)
